Results from different studies.
Each line is one published result; the experiments were not run side by side.
Matrix: plasma

| Structure (SMILES) | test system | setting | endpoint | result |
| --- | --- | --- | --- | --- |
| CCOC(=O)[C@@]12C[C@@H]1[C@@H](n1ccc3c(NC)nc(C#Cc4ccc(Cl)s4)nc31)[C@H](O)[C@@H]2O | male Sprague-Dawley rat | intravenous, 0.5 mg/kg | clearance | 302 mL/min/kg |
| N#Cc1ccc(Nc2nc(N)cc(Oc3c(F)cc(-c4ccc(C#N)cc4)cc3F)n2)cc1 | Sprague-Dawley rat | intravenous, 1 mg/kg | clearance | 54.6 mL/min/kg |
| Oc1cc(O)cc(-c2cc3ccc(O)cc3o2)c1 | male rat | intravenous, 5 mg/kg | clearance | 89.5 mL/min/kg |
| CCCC[C@@H]1NC(=O)[C@H](Cc2ccc(O)cc2)NC(=O)[C@@H]2CCCN2C(=O)[C@H](CC(=O)O)NC(=O)[C@H](C)NC(=O)[C@H](Cc2ccccc2)NC(=O)[C@@H]2CSCCC(=O)N3CN(CN(C3)C(=O)CCSC[C@@H](C(=O)N[C@@H](C)C(N)=O)NC1=O)C(=O)CCSC[C@H](NC(C)=O)C(=O)N[C@@H](CC(C)(C)C)C(=O)N1CCC[C@H]1C(=O)N[C@@H](CCC(=O)O)C(=O)N[C@H](CCCCNC(=O)CCc1cn(CCOCCOCCOCCOCCOCCOCCOCCOCCOCCOCCNC(=O)c3cc(C(=O)NCCOCCOCCOCCOCCOCCOCCOCCOCCOCCOCCn4cc(CCC(=O)NCCCC[C@H]5NC(=O)[C@H](CCC(=O)O)NC(=O)[C@@H]6CCCN6C(=O)[C@H](CC(C)(C)C)NC(=O)[C@@H](NC(C)=O)CSCCC(=O)N6CN7CN(C6)C(=O)CCSC[C@H](NC(=O)[C@H](Cc6ccc(O)cc6)NC(=O)[C@@H]6CCCN6C5=O)C(=O)N[C@@H](Cc5ccccc5)C(=O)N[C@@H](C)C(=O)N[C@@H](CC(=O)O)C(=O)N5CCC[C@H]5C(=O)N[C@@H](Cc5ccc(O)cc5)C(=O)N[C@@H](CCCC)C(=O)N[C@H](C(=O)N[C@@H](C)C(N)=O)CSCCC7=O)nn4)cc(C(=O)NCCOCCOCCOCCOCCOCCOCCOCCOCCOCCOCCn4cc(CCC(=O)N[C@H]5CSCCC(=O)N6CN7CN(C6)C(=O)CCSC[C@H](NC(=O)[C@@H](CC(=O)O)NC(=O)[C@H](Cc6cccc8ccccc68)NC(=O)[C@@H]6CCCN6C5=O)C(=O)N[C@@H](CCSC)C(=O)N[C@@H](CCCCNC(=N)N)C(=O)N[C@@H](CC(=O)O)C(=O)N[C@@H](Cc5c[nH]c6ccccc56)C(=O)N[C@@H](CO)C(=O)N[C@@H]([C@@H](C)O)C(=O)N5CCC[C@H]5C(=O)N5C[C@H](O)C[C@H]5C(=O)N[C@@H](Cc5c[nH]c6ccccc56)C(=O)N[C@H](C(N)=O)CSCCC7=O)nn4)c3)nn1)C(=O)N1CCC[C@H]1C(=O)N[C@@H](Cc1ccc(O)cc1)C(=O)N2 | rat | intravenous, 2 mg/kg | clearance | 9.2 mL/min/kg |
| COc1ccc(C(C)=O)c(O)c1 | male Sprague-Dawley rat | oral, 100 mg/kg | CL/F | 44.2 mL/min/kg |
| Oc1c(Br)cc(Cl)c2cccnc12 | Sprague-Dawley rat | intravenous, 2 mg/kg | clearance | 27.8 mL/min/kg |
| COc1ccc2c(Cc3ccccc3F)c3n(c(=O)c2c1OC)CCc1cc2c(cc1-3)OCO2 | rat | intravenous, 5 mg/kg | clearance | 3.67 mL/min/kg |
| CNC(=O)c1c(C)oc2cc(Oc3ncnc4cc(OC)c(OC)cc34)ccc12 | Sprague-Dawley rat | oral, 1 mg/kg, single dose | CL/F | 3.5 mL/min/kg |
| CC[C@H](C)[C@H](NC(=O)[C@H](Cc1ccccc1)NC(=O)[C@H](CCC(=O)O)NC(=O)[C@H](CCCNC(=N)N)NC(=O)[C@H](C)NC(=O)[C@H](C)NC(=O)[C@H](CCC(N)=O)NC(=O)[C@H](CCC(=O)O)NC(=O)[C@H](CCC(=O)O)NC(=O)[C@H](CC(C)C)NC(=O)[C@H](Cc1ccc(O)cc1)NC(=O)[C@H](CO)NC(=O)[C@H](CO)NC(=O)[C@@H](NC(=O)[C@H](CC(=O)O)NC(=O)[C@H](CO)NC(=O)[C@@H](NC(=O)[C@H](Cc1ccccc1)NC(=O)[C@@H](NC(=O)CNC(=O)[C@H](CCC(=O)O)NC(=O)[C@H](C)NC(=O)CCc1c[nH]cn1)[C@@H](C)O)[C@@H](C)O)C(C)C)C(=O)N[C@@H](C)C(=O)N[C@@H](Cc1c[nH]c2ccccc12)C(=O)N[C@@H](CC(C)C)C(=O)N[C@H](C(=O)N[C@@H](CCCNC(=N)N)C(=O)NCC(=O)N[C@@H](CCCNC(=N)N)C(=O)N[C@@H](CCCCNC(=O)COCCOCCNC(=O)COCCOCCNC(=O)CC[C@H](NC(=O)CCCCCCCCCCCCCCCCC(=O)O)C(=O)O)C(=O)O)C(C)C | rat | subcutaneous, 20 nmol/kg | CL/F | 0.145 mL/min/kg |
| COCCOC(=O)C1=C(C)NC(C)=C(C(=O)OC(C)C)C1c1cccc([N+](=O)[O-])c1 (stereo not shown) | male Sprague-Dawley rat | intravenous, 3 mg/kg | clearance | 0.025 mL/min/kg |
| C=CC(=O)Nc1cc(Nc2nccc(Nc3cc(Cl)c(F)cc3C(C)(C)O)n2)c(OC)cc1N1CC[C@@H](N(C)C)C1 | Wistar rat | intravenous, 3 mg/kg | clearance | 30.8 mL/min/kg |
| O=C(c1cc(Cc2n[nH]c(=O)c3ccccc23)ccc1F)N1CCN(C(=O)C2CC2)CC1 | female Sprague-Dawley rat | intravenous | clearance | 2.22 mL/min |
| Cl.Clc1ccc2c(c1)nc(N1CCNCC1)n2Cc1ccccc1 | rat | intravenous, 1 mg/kg | clearance | 144 mL/min/kg |
